# According to ChEMBL document CHEMBL5329172, “Chloroacetamide fragment library screening identifies new scaffolds for covalent inhibition of the TEAD·YAP1 interaction” (RSC Med Chem, 2023):
# Activity calls are given as the source filed them. The calls are words filed in the database; no cut-off is given here.
# Experiments:
# [1] = (§1) Inhibition of GST-tagged TEAD4 C367S mutant (unknown origin) expressed in Escherichia coli BL21 (DE3) cells/FAM-labelled YAP1 (60 to 99 residues)(unknown origin) protein-protein interaction preincubated for 24 hrs at 4 degree C with TEAD4 C367S mutant followed by fluorescent labelled YAP1 addition by fluorescence polarization assay; parameters: species or system Homo sapiens
# How it was run: (§2)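 FP: 64 nM TEAD4, TEAD4C367S, TEAD2 or TEAD3, or 250 nM TEAD1, was preincubated with compound for 24 h at 4 °C in PBS with 0.01% Triton X-100. FAM-YAP1 60–99 peptide (disulfide-crosslinked) was then added at 16 nM final. Polarization was read at ex 485/em 535 nm. Percent inhibition was taken relative to no-compound and no-protein controls. The single-point primary screen used 50 μM.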
# S2 = assay: Inhibition of uPAR (unknown origin) expressed in S2 cells/FAM-labelled alpha-helical peptide AE-147 (unknown origin) protein-protein interaction preincubated for 24 hrs at 4 degree C with uPAR followed by fluorescent labelled AE-147 addition by fluorescence polarization assay; conditions: Homo sapiens
# How it was run: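 Counter-screen FP: 250 nM uPAR lacking the GPI anchor (from S2 cells) was preincubated with compound for 24 h at 4 °C in PBS with 0.01% Triton X-100. AE-147-FAM peptide was then added at 100 nM final and polarization read at ex 485/em 535 nm.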
# [2] = target: T1, YAP1-TEAD4 (Homo sapiens) (UniProt P46937+Q15561); assay: Inhibition of GST-tagged TEAD4 (217 to 434 residues) (unknown origin) expressed in Escherichia coli BL21 (DE3) cells/FAM-labelled YAP1 (60 to 99 residues)(unknown origin) protein-protein interaction assessed as maximum inhibition at 50 uM preincubated for 24 hrs at 4 degree C with TEAD4 followed by fluorescent labelled YAP1 addition by fluorescence polarization assay; how it was run: as §2
# YAP1-TEAD4 [3] = target: T2, YAP1-TEAD4 (Homo sapiens, UniProt Q15561); assay: Inhibition of GST-tagged TEAD4 (217 to 434 residues) (unknown origin) expressed in Escherichia coli BL21 (DE3) cells/FAM-labelled YAP1 (60 to 99 residues)(unknown origin) protein-protein interaction preincubated for 24 hrs at 4 degree C with TEAD4 followed by fluorescent labelled YAP1 addition by fluorescence polarization assay; how it was run: as §2
# TEAD2-YAP1 = TEAD2-YAP1 (Homo sapiens, UniProt Q15562); assay: (§3) Inhibition of TEAD2 (217 to 447 residues) (unknown origin) expressed in Escherichia coli BL21 (DE3) cells/FAM-labelled YAP1 (60 to 99 residues)(unknown origin) protein-protein interaction preincubated for 24 hrs at 4 degree C with compound followed by fluorescent labelled YAP1 addition by fluorescence polarization assay; how it was run: as §2
# [4] = target: TEAD3-YAP1 (Homo sapiens) (UniProt P46937+Q99594); assay: Inhibition of TEAD3 (210 to 427 residues) (unknown origin) expressed in Escherichia coli BL21 (DE3) cells/FAM-labelled YAP1 (60 to 99 residues)(unknown origin) protein-protein interaction preincubated for 24 hrs at 4 degree C with compound followed by fluorescent labelled YAP1 addition by fluorescence polarization assay; how it was run: as §2
# [5] = target: T3, Transcriptional coactivator YAP1/Transcriptional enhancer factor TEF-1 (Homo sapiens) (UniProt P46937+P28347); assay: Covalent inhibition of TEAD1 (209 to 426 residues) (unknown origin) expressed in Escherichia coli BL21 (DE3) cells/FAM-labelled YAP1 (60 to 99 residues)(unknown origin) protein-protein interaction assessed as protein-compound adduct formation at 100 uM incubated for 24 hrs at 4 degree C followed by mass spectrometry analysis
# How it was run: (§4)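 Intact-protein MS: 2.5 μM protein (TEAD4 217–434 with GST cleaved, TEAD4C367S, TEAD1 209–426, TEAD2 217–447 or TEAD3 210–427) incubated with 100 μM compound in PBS for 24 h at 4 °C. Samples were centrifuged to remove precipitate, desalted on a C3 reverse-phase column with a water/acetonitrile 0.1% formic acid gradient, and masses were read by Q-TOF. Adduct peaks were reported as percent.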
# [6] = target: T1, YAP1-TEAD4 (Homo sapiens); assay: Covalent inhibition of GST-tagged TEAD4 (217 to 434 residues) (unknown origin) expressed in Escherichia coli BL21 (DE3) cells/FAM-labelled YAP1 (60 to 99 residues)(unknown origin) protein-protein interaction assessed as protein-compound adduct formation by second order rate constant, kinact/ki ratio at 100 uM incubated for 0.5 to 6 hrs at 4 degree C followed by mass spectrometry analysis; conditions: time 0.5-6 hrs
# How it was run: (§5)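 Kinetics by MS: 2.5 μM TEAD4 was incubated at 4 °C with 3.1–100 μM compound. Aliquots were quenched with 0.1 M formic acid at set times from 0.5 h upward and analysed by whole-protein MS. Adduct relative to unreacted protein was fit to 100×(1−e^(−kobs·t)) to give kobs. kobs versus concentration was fit hyperbolically for kinact and KI, or linearly for kinact/KI where no plateau was reached.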
# [7] = target: T3, Transcriptional coactivator YAP1/Transcriptional enhancer factor TEF-1 (Homo sapiens); assay: Inhibition of TEAD1 (209 to 426 residues) (unknown origin) expressed in Escherichia coli BL21 (DE3) cells/FAM-labelled YAP1 (60 to 99 residues)(unknown origin) protein-protein interaction assessed as maximum inhibition at 50 uM preincubated for 24 hrs at 4 degree C with compound followed by fluorescent labelled YAP1 addition by fluorescence polarization assay; how it was run: as §2
# [8] = target: Transcriptional coactivator YAP1/Transcriptional enhancer factor TEF-1 (Homo sapiens, UniProt P28347); assay: (§6) Inhibition of TEAD1 (209 to 426 residues) (unknown origin) expressed in Escherichia coli BL21 (DE3) cells/FAM-labelled YAP1 (60 to 99 residues)(unknown origin) protein-protein interaction preincubated for 24 hrs at 4 degree C with compound followed by fluorescent labelled YAP1 addition by fluorescence polarization assay; how it was run: as §2
# YAP1-TEAD4 [9] = target: T2, YAP1-TEAD4; assay: Inhibition of GST-tagged TEAD4 (217 to 434 residues) (unknown origin) expressed in Escherichia coli BL21 (DE3) cells/FAM-labelled YAP1 (60 to 99 residues)(unknown origin) protein-protein interaction preincubated for 0.5 hrs at 4 degree C with TEAD4 followed by fluorescent labelled YAP1 addition by fluorescence polarization assay
# How it was run: (§7)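 Time-course FP: 64 nM TEAD4 was preincubated with varying compound concentrations for 0.5, 6, 24 or 48 h at 4 °C in PBS with 0.01% Triton X-100. 16 nM FAM-YAP1 60–99 peptide was then added and polarization read at 485/535 nm, n = 2. Inhibition was taken relative to no-compound and no-protein controls.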
# Homo sapiens [10] = species on record: Homo sapiens; assay: Covalent inhibition of GST-tagged TEAD4 C367S mutant (unknown origin) expressed in Escherichia coli BL21 (DE3)/FAM-labelled YAP1 (60 to 99 residues)(unknown origin) protein-protein interaction assessed as protein-compound adduct formation at 100 uM incubated for 24 hrs at 4 degree C followed by mass spectrometry analysis; how it was run: as §4
# Homo sapiens [11] = species on record: Homo sapiens; assay: as §1; how it was run: as §2
# [12] = target: T1, YAP1-TEAD4 (Homo sapiens); assay: Covalent inhibition of GST-tagged TEAD4 (217 to 434 residues) (unknown origin) expressed in Escherichia coli BL21 (DE3) cells/FAM-labelled YAP1 (60 to 99 residues)(unknown origin) protein-protein interaction assessed as protein-compound adduct formation at 100 uM incubated for 24 hrs at 4 degree C followed by mass spectrometry analysis; how it was run: as §4
# [13] = target: T1, YAP1-TEAD4 (Homo sapiens); assay: Covalent inhibition of GST-tagged TEAD4 (217 to 434 residues) (unknown origin) expressed in Escherichia coli BL21 (DE3) cells/FAM-labelled YAP1 (60 to 99 residues)(unknown origin) protein-protein interaction assessed as second protein-compound adduct formation at 100 uM incubated for 24 hrs at 4 degree C followed by mass spectrometry analysis; how it was run: as §4
# [14] = target: T1, YAP1-TEAD4 (Homo sapiens); assay: Covalent inhibition of GST-tagged TEAD4 (217 to 434 residues) (unknown origin) expressed in Escherichia coli BL21 (DE3) cells/FAM-labelled YAP1 (60 to 99 residues)(unknown origin) protein-protein interaction assessed as additional protein-compound adduct formation at 100 uM incubated for 24 hrs at 4 degree C followed by mass spectrometry analysis; how it was run: as §4
# YAP1-TEAD4 [15] = target: T2, YAP1-TEAD4; assay: Inhibition of GST-tagged TEAD4 (217 to 434 residues) (unknown origin) expressed in Escherichia coli BL21 (DE3) cells/FAM-labelled YAP1 (60 to 99 residues)(unknown origin) protein-protein interaction preincubated for 48 hrs at 4 degree C with TEAD4 followed by fluorescent labelled YAP1 addition by fluorescence polarization assay; how it was run: as §7
# [16] = target: T4, TEAD2-YAP1 (Homo sapiens) (UniProt P46937+Q15562); assay: Inhibition of TEAD2 (217 to 447 residues) (unknown origin) expressed in Escherichia coli BL21 (DE3) cells/FAM-labelled YAP1 (60 to 99 residues)(unknown origin) protein-protein interaction assessed as maximum inhibition at 50 uM preincubated for 24 hrs at 4 degree C with compound followed by fluorescent labelled YAP1 addition by fluorescence polarization assay; how it was run: as §2
# [17] = target: T1, YAP1-TEAD4 (Homo sapiens); assay: Inhibition of GST-tagged TEAD4 (217 to 434 residues) (unknown origin) expressed in Escherichia coli BL21 (DE3) cells/FAM-labelled YAP1 (60 to 99 residues)(unknown origin) protein-protein interaction assessed maximum inhibition preincubated for 6 hrs at 4 degree C with TEAD4 followed by fluorescent labelled YAP1 addition by fluorescence polarization assay; how it was run: as §7
# YAP1-TEAD4 [18] = target: T2, YAP1-TEAD4; assay: Inhibition of GST-tagged TEAD4 (217 to 434 residues) (unknown origin) expressed in Escherichia coli BL21 (DE3) cells/FAM-labelled YAP1 (60 to 99 residues)(unknown origin) protein-protein interaction preincubated for 6 hrs at 4 degree C with TEAD4 followed by fluorescent labelled YAP1 addition by fluorescence polarization assay; how it was run: as §7
# [19] = target: T1, YAP1-TEAD4 (Homo sapiens); assay: Inhibition of GST-tagged TEAD4 (217 to 434 residues) (unknown origin) expressed in Escherichia coli BL21 (DE3) cells/FAM-labelled YAP1 (60 to 99 residues)(unknown origin) protein-protein interaction assessed maximum inhibition preincubated for 48 hrs at 4 degree C with TEAD4 followed by fluorescent labelled YAP1 addition by fluorescence polarization assay; how it was run: as §7
# [20] = target: T4, TEAD2-YAP1 (Homo sapiens); assay: as §3; how it was run: as §2
# [21] = target: T3, Transcriptional coactivator YAP1/Transcriptional enhancer factor TEF-1 (Homo sapiens); assay: as §6; how it was run: as §2
# YAP1-TEAD4 [22] = target: T2, YAP1-TEAD4; assay: Covalent inhibition of GST-tagged TEAD4 (217 to 434 residues) (unknown origin) expressed in Escherichia coli BL21 (DE3) cells/FAM-labelled YAP1 (60 to 99 residues)(unknown origin) protein-protein interaction assessed as protein-compound adduct formation by measuring inhibition constant at 100 uM incubated for 0.5 to 6 hrs at 4 degree C followed by mass spectrometry analysis; how it was run: as §5
# [23] = target: T1, YAP1-TEAD4 (Homo sapiens); assay: Covalent inhibition of GST-tagged TEAD4 (217 to 434 residues) (unknown origin) expressed in Escherichia coli BL21 (DE3) cells/FAM-labelled YAP1 (60 to 99 residues)(unknown origin) protein-protein interaction assessed as protein-compound adduct formation by measuring reaction half life at 100 uM incubated for 0.5 to 6 hrs at 4 degree C followed by mass spectrometry analysis; conditions: time 0.5-6 hrs; how it was run: as §5
# Chain of TEAD2-YAP1 (P46937 whole entry, the tested form may be a part): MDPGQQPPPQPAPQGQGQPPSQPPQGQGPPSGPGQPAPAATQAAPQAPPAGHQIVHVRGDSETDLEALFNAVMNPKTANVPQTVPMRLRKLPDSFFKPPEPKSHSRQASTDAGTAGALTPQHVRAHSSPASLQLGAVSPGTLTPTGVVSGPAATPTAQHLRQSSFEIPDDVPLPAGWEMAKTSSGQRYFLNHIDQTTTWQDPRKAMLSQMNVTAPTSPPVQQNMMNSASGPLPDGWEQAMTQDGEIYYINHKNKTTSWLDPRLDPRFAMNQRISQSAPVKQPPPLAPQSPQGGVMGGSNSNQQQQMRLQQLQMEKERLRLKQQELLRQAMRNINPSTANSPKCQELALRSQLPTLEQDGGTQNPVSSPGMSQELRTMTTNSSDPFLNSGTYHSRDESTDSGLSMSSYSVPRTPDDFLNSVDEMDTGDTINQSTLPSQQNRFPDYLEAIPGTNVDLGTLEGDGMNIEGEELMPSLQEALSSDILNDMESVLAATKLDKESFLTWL
# Chain of TEAD2-YAP1 (Q15562 whole entry, the tested form may be a part): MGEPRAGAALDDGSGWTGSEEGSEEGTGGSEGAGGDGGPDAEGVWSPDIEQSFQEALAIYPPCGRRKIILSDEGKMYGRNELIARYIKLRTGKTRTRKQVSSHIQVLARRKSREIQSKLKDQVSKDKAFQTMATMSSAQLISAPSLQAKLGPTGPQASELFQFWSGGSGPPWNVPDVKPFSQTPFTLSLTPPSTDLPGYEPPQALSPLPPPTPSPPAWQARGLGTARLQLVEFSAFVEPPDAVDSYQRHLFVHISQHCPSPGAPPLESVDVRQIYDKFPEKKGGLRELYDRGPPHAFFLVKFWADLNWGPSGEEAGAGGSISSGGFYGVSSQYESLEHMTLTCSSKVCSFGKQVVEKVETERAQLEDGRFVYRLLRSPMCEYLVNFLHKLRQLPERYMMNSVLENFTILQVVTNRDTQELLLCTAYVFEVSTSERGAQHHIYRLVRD
# Chain of TEAD3-YAP1 (Homo sapiens) (P46937 whole entry, looked up, the tested form may be a part): as the sequence (P46937 whole entry, the tested form may be a part) above
# Chain of TEAD3-YAP1 (Homo sapiens) (Q99594 whole entry, looked up, the tested form may be a part): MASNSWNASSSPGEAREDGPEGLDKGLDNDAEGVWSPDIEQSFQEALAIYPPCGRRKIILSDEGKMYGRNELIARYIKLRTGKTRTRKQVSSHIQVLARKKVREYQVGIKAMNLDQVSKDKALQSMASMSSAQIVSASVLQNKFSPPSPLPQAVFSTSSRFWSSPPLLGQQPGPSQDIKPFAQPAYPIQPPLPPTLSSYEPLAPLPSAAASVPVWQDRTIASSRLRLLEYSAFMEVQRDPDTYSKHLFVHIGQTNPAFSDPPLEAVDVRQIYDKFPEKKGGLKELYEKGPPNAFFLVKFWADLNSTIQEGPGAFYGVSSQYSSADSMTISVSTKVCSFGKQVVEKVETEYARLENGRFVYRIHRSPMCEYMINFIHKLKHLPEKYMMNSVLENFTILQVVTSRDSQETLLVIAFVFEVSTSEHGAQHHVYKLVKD
# T2 sequence (P46937 whole entry, the tested form may be a part): as the sequence (P46937 whole entry, the tested form may be a part) above
# T2 sequence (Q15561 whole entry, the tested form may be a part): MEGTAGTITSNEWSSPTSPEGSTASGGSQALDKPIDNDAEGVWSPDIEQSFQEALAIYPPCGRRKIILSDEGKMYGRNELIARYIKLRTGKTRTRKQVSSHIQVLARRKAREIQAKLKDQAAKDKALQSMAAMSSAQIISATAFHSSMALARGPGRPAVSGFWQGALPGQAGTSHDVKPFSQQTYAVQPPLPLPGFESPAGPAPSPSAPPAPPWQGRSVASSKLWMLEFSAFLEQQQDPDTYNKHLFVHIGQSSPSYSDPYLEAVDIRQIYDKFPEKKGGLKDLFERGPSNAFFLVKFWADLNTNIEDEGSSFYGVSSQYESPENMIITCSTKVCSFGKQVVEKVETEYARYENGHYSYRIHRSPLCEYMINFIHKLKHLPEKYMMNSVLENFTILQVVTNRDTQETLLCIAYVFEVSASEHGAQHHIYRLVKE
# T3 sequence (P28347 whole entry, looked up, the tested form may be a part): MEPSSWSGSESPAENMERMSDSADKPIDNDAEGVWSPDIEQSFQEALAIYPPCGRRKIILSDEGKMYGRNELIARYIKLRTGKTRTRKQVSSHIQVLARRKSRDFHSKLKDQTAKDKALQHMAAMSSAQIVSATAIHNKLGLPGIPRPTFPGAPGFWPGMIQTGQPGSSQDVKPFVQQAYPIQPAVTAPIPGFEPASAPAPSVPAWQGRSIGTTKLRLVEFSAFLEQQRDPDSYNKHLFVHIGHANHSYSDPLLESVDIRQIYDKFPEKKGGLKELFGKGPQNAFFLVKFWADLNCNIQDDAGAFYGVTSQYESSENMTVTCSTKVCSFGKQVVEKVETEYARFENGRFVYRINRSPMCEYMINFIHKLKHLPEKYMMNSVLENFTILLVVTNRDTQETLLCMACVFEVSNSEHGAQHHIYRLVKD
# T3 sequence (P46937 whole entry, looked up, the tested form may be a part): as the sequence (P46937 whole entry, the tested form may be a part) above
# T4 sequence (P46937 whole entry, looked up, the tested form may be a part): as the sequence (P46937 whole entry, the tested form may be a part) above
# T4 sequence (Q15562 whole entry, looked up, the tested form may be a part): as the sequence (Q15562 whole entry, the tested form may be a part) above
# Chain of Transcriptional coactivator YAP1/Transcriptional enhancer factor TEF-1 (P46937 whole entry, the tested form may be a part): as the sequence (P46937 whole entry, the tested form may be a part) above
# Chain of Transcriptional coactivator YAP1/Transcriptional enhancer factor TEF-1 (P28347 whole entry, the tested form may be a part): as the sequence (P28347 whole entry, looked up, the tested form may be a part) above
structure (smiles),measurement,setting,value
COc1ccccc1CN(C(=O)CCl)C(C(=O)NC1CCCCC1)c1ccncc1 (stereo not given),IC50,[1],27.9 µM
same,inhibition,S2,inactive
same,Imax,[2],100%
same,IC50,YAP1-TEAD4 [3],20.7 µM
NC(=O)c1oc2ccccc2c1NC(=O)CCl,IC50,TEAD2-YAP1,254 µM
same,inhibition,[4],inactive
same,inhibition,[5],100%
same,Ratio,[6],0.3 M⁻¹ s⁻¹
same,Imax,[7],31%
same,IC50,[8],3 µM
same,Imax,[2],35%
same,IC50,YAP1-TEAD4 [9],40 µM
same,inhibition,Homo sapiens [10],inactive
same,IC50,YAP1-TEAD4 [3],0.9 µM
COc1ccc(N(C(=O)CCl)C(C(=O)NCCc2ccccc2)c2cccs2)cc1Cl (stereo not given),inhibition,Homo sapiens [11],inactive
same,inhibition,S2,inactive
same,percent protein-compound adduct formation,[12],51%
same,Imax,[2],39%
same,percent second protein-compound adduct,[13],12%
same,inhibition,Homo sapiens [10],inactive
same,percent protein-compound adduct formation,[14],15%
same,IC50,YAP1-TEAD4 [3],1.1 µM
O=C(CCl)NCCSc1ccc(Cl)cc1,IC50,TEAD2-YAP1,86.7 µM
same,inhibition,[4],inactive
same,inhibition,[5],Active
same,Ratio,[6],1.6 M⁻¹ s⁻¹
same,IC50,[8],182 µM
same,Imax,[2],35%
same,inhibition,Homo sapiens [10],inactive
same,IC50,YAP1-TEAD4 [3],1.4 µM
CCOc1ccc(S(=O)(=O)N2CCN(C(=O)CCl)CC2)cc1,inhibition,Homo sapiens [11],inactive
same,IC50,TEAD2-YAP1,46.5 µM
same,IC50,YAP1-TEAD4 [15],19.4 µM
same,Imax,[16],14%
same,inhibition,[4],inactive
same,inhibition,[5],Active
same,inhibition,S2,inactive
same,Imax,[17],45%
same,Ratio,[6],2.4 M⁻¹ s⁻¹
same,percent protein-compound adduct formation,[12],100%
same,Imax,[2],44%
same,IC50,YAP1-TEAD4 [18],56.3 µM
same,Imax,[19],45%
same,IC50,YAP1-TEAD4 [3],11.1 µM
O=C(Nc1ccccc1)C1CCN(C(=O)CCl)CC1,inhibition,Homo sapiens [11],inactive
same,inhibition,[20],inactive
same,IC50,YAP1-TEAD4 [15],4.7 µM
same,inhibition,[4],inactive
same,inhibition,[5],Active
same,inhibition,S2,inactive
same,Imax,[17],33%
same,Ratio,[6],28.1 M⁻¹ s⁻¹
same,inhibition,[21],inactive
same,Ki,YAP1-TEAD4 [22],94 µM
same,percent protein-compound adduct formation,[12],100%
same,Imax,[2],41%
same,IC50,YAP1-TEAD4 [18],38.1 µM
same,Imax,[19],33%
same,IC50,YAP1-TEAD4 [3],22.8 µM
same,T1/2,[23],6 min
